# Measured values from ChEMBL document CHEMBL2434847, “Design, synthesis, and structure-activity relationships of novel 6,7-disubstituted-4-phenoxyquinoline derivatives as potential antitumor agents” (Eur J Med Chem, 2013).
# Tests used:
# MKN-45 = test: Cytotoxicity against human MKN45 cells after 72 hrs by MTT assay; conditions: MKN-45, 72 h
# [1] = Cytotoxicity against human H460 cells after 72 hrs by MTT assay; conditions: NCI-H460, 72 h
# HT-29 = test: Cytotoxicity against human HT-29 cells after 72 hrs by MTT assay; conditions: HT-29, 72 h
# [2] = Cytotoxicity against human U87MG cells after 72 hrs by MTT assay; format: functional, cell-based, U-87MG ATCC; conditions: U-87 MG
# Procedure, shortened: (§1)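 Cells grown in MEM with 10% FBS; about 4 × 10³ cells per well, preincubated 24 h at 37 °C in 5% CO₂, then exposed to compound for 72 h. Each line tested three times; IC50 is mean of three determinations.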
# A549 = test: Cytotoxicity against human A549 cells after 72 hrs by MTT assay; format: functional, cell-based; conditions: A549, 72 h; procedure, shortened: as §1
Compound,IC50 (MKN-45) [nM],IC50 [1] [nM],IC50 (HT-29) [nM],IC50 [2] [nM],IC50 (A549) [nM]
COc1cc2c(Oc3ccc(NC(=O)c4nccc(-c5ccccc5)n4)cc3F)ccnc2cc1OCCCN1CCCCC1,1030,330,260,–,–
COc1cc2c(Oc3ccc(NC(=O)c4cc(-c5ccc(F)cc5)ccn4)cc3F)ccnc2cc1OCCCN1CCCCC1,1240,250,1370,12500,10100
COc1cc2c(Oc3ccc(NC(=O)c4nccc(-c5ccc(C)cc5)n4)cc3F)ccnc2cc1OCCCN1CCCCC1,580,230,620,1140,900
COc1cc2c(Oc3ccc(NC(=O)c4cc(-c5ccccc5F)ccn4)cc3F)ccnc2cc1OCCCN1CCN(C)CC1,150,140,220,–,–
COc1cc2c(Oc3ccc(NC(=O)c4nccc(-c5ccc(C)cc5)n4)cc3F)ccnc2cc1OCCCN1CCOCC1,310,300,240,2400,2240
COc1cc2c(Oc3ccc(NC(=O)c4nccc(-c5ccc(F)cc5F)n4)cc3F)ccnc2cc1OCCCN1CCCCC1,1120,550,400,780,470
COc1cc2c(Oc3ccc(NC(=O)c4cc(-c5ccccc5C)ccn4)cc3F)ccnc2cc1OCCCN1CCN(C)CC1,240,150,180,2030,1330
COc1cc2c(Oc3ccc(NC(=O)c4nccc(-c5ccccc5)n4)cc3F)ccnc2cc1OCCCN1CCCC1,1360,1120,390,–,–
COc1cc2c(Oc3ccc(NC(=O)c4cc(-c5ccc(C)cc5)ccn4)cc3F)ccnc2cc1OCCCN1CCCC1,440,160,350,560,1060
COc1cc2c(Oc3ccc(NC(=O)c4cc(-c5ccccc5)ccn4)cc3F)ccnc2cc1OCCCN1CCN(C)CC1,150,91,82,1010,340
COc1cc2c(Oc3ccc(NC(=O)c4cc(-c5ccc(F)cc5)ccn4)cc3F)ccnc2cc1OCCCN1CCCC1,350,370,430,1780,1800
COc1cc2c(Oc3ccc(NC(=O)c4nccc(-c5ccc(F)cc5)n4)cc3F)ccnc2cc1OCCCN1CCOCC1,360,220,110,–,–
COc1cc2c(Oc3ccc(NC(=O)c4cc(-c5ccccc5C)ccn4)cc3F)ccnc2cc1OCCCN1CCOCC1,1140,2130,1050,–,–
COc1cc2c(Oc3ccc(NC(=O)c4cc(-c5ccc(F)cc5)ccn4)cc3F)ccnc2cc1OCCCN1CCOCC1,870,1870,1000,–,–
COc1cc2c(Oc3ccc(NC(=O)c4cc(-c5ccccc5C)ccn4)cc3F)ccnc2cc1OCCCN1CCCC1,440,420,1150,–,–
COc1cc2c(Oc3ccc(NC(=O)c4cc(-c5ccccc5)ccn4)cc3F)ccnc2cc1OCCCN1CCCC1,210,130,120,1010,1580
COc1ccc(-c2ccnc(C(=O)Nc3ccc(Oc4ccnc5cc(OCCCN6CCCC6)c(OC)cc45)c(F)c3)c2)cc1,150,200,350,–,–
COc1cc2c(Oc3ccc(NC(=O)c4cc(-c5ccccc5)ccn4)cc3F)ccnc2cc1OCCCN1CCCCC1,270,120,270,790,1800
COc1cc2c(Oc3ccc(NC(=O)c4nccc(-c5ccc(C)cc5)n4)cc3F)ccnc2cc1OCCCN1CCCC1,240,440,670,–,–
COc1ccc(-c2ccnc(C(=O)Nc3ccc(Oc4ccnc5cc(OCCCN6CCCC6)c(OC)cc45)c(F)c3)c2)c(OC)c1,740,520,630,–,–
COc1cc2c(Oc3ccc(NC(=O)c4nccc(-c5ccccc5)n4)cc3F)ccnc2cc1OCCCN1CCOCC1,260,240,150,1350,510
COc1cc2c(Oc3ccc(NC(=O)c4cc(-c5ccccc5)ccn4)cc3F)ccnc2cc1OCCCN1CCOCC1,280,350,330,1280,3450

Compound,IC50 (MKN-45) [nM],IC50 [1] [nM],IC50 (HT-29) [nM],IC50 [2] [nM],IC50 (A549) [nM]
COc1cc2c(Oc3ccc(NC(=O)c4nccc(-c5ccc(C)cc5)n4)cc3F)ccnc2cc1OCCCN1CCN(C)CC1,340,160,210,–,–
COc1cc2c(Oc3ccc(NC(=O)c4nccc(-c5ccc(F)cc5)n4)cc3F)ccnc2cc1OCCCN1CCCCC1,930,240,120,–,–
COc1cc2c(Oc3ccc(NC(=O)c4cc(-c5ccccc5F)ccn4)cc3F)ccnc2cc1OCCCN1CCOCC1,1310,680,400,3030,3990
COc1cc2c(Oc3ccc(NC(=O)c4cc(-c5ccc(C(F)(F)F)cc5)ccn4)cc3F)ccnc2cc1OCCCN1CCCCC1,870,360,230,1630,1640
COc1cc2c(Oc3ccc(NC(=O)c4nccc(-c5ccc(F)cc5F)n4)cc3F)ccnc2cc1OCCCN1CCOCC1,960,1030,2190,–,–
COc1ccc(-c2ccnc(C(=O)Nc3ccc(Oc4ccnc5cc(OCCCN6CCCCC6)c(OC)cc45)c(F)c3)c2)cc1,570,200,690,–,–
COc1cc2c(Oc3ccc(NC(=O)c4cc(-c5ccc(C(F)(F)F)cc5)ccn4)cc3F)ccnc2cc1OCCCN1CCCC1,260,250,720,–,–
COc1ccc(-c2ccnc(C(=O)Nc3ccc(Oc4ccnc5cc(OCCCN6CCOCC6)c(OC)cc45)c(F)c3)c2)cc1,1150,3120,1340,–,–
COc1ccc(-c2ccnc(C(=O)Nc3ccc(Oc4ccnc5cc(OCCCN6CCN(C)CC6)c(OC)cc45)c(F)c3)c2)cc1,250,370,390,–,–
COc1ccc(-c2ccnc(C(=O)Nc3ccc(Oc4ccnc5cc(OCCCN6CCOCC6)c(OC)cc45)c(F)c3)c2)c(OC)c1,6680,12700,1530,–,–
COc1ccc(-c2ccnc(C(=O)Nc3ccc(Oc4ccnc5cc(OCCCN6CCN(C)CC6)c(OC)cc45)c(F)c3)c2)c(OC)c1,330,430,420,–,–
COc1cc2c(Oc3ccc(NC(=O)c4cc(-c5ccccc5F)ccn4)cc3F)ccnc2cc1OCCCN1CCCC1,230,140,230,610,430
COc1cc2c(Oc3ccc(NC(=O)c4nccc(-c5ccc(F)cc5F)n4)cc3F)ccnc2cc1OCCCN1CCN(C)CC1,440,450,480,780,660
COc1cc2c(Oc3ccc(NC(=O)c4cc(-c5ccc(C(F)(F)F)cc5)ccn4)cc3F)ccnc2cc1OCCCN1CCN(C)CC1,330,160,200,–,–
COc1cc2c(Oc3ccc(NC(=O)c4cc(-c5ccc(F)cc5)ccn4)cc3F)ccnc2cc1OCCCN1CCN(C)CC1,510,430,1460,–,–
COc1cc2c(Oc3ccc(NC(=O)c4cc(-c5ccc(C)cc5)ccn4)cc3F)ccnc2cc1OCCCN1CCOCC1,440,570,290,6790,3450
COc1cc2c(Oc3ccc(NC(=O)c4nccc(-c5ccc(F)cc5)n4)cc3F)ccnc2cc1OCCCN1CCN(C)CC1,90,63,42,910,680
COc1cc2c(Oc3ccc(NC(=O)c4nccc(-c5ccc(F)cc5)n4)cc3F)ccnc2cc1OCCCN1CCCC1,490,300,160,1130,990
COc1cc2c(Oc3ccc(NC(=O)c4cc(-c5ccc(C)cc5)ccn4)cc3F)ccnc2cc1OCCCN1CCCCC1,1670,160,340,–,–
COc1cc2c(Oc3ccc(NC(=O)c4cc(-c5ccc(C(F)(F)F)cc5)ccn4)cc3F)ccnc2cc1OCCCN1CCOCC1,78800,52700,5070,–,–
COc1cc2c(Oc3ccc(NC(=O)c4cc(-c5ccccc5F)ccn4)cc3F)ccnc2cc1OCCCN1CCCCC1,180,130,320,–,–
